Data from publication PMC5319884 (Biochemistry, 2017).
“Also recorded” adds a separate entry of the source. Read-outs that look alike come from different tables or passages of the source.

Assays:
Type in all cases: biochemical
hGOAT [1] = target: T1, hGOAT (Homo sapiens, UniProt Q96T53); assay: in vitro hGOAT octanoylation activity assay
T1 sequence (Q96T53 1-435): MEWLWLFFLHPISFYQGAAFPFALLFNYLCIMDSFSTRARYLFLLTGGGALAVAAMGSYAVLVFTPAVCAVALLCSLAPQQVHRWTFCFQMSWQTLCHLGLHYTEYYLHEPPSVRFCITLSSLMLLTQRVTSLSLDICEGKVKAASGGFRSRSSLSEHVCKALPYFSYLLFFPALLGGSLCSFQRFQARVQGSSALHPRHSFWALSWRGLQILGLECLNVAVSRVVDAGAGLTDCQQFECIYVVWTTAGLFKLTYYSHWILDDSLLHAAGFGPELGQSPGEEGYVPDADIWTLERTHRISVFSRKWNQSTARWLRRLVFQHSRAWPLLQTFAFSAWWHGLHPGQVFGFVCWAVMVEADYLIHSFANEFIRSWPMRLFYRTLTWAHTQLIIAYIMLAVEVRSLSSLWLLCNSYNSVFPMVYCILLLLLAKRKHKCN
Procedure, shortened: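 hGOAT was expressed in Sf9 cell membrane fractions, homogenized by needle, and ~100 μg membrane protein was preincubated 30 min at room temperature with 1 μM MAFP and test compound or vehicle (DMSO or ethanol) in 50 mM HEPES pH 7.0. Reactions were started with 500 μM octanoyl-CoA and 1.5 μM acrylodan-labeled peptide, run 3 h at room temperature in the dark, acid/isopropanol-stopped, TCA-clarified and analysed by reverse-phase HPLC. Percent activity was taken as octanoylated/total peptide fluorescence relative to vehicle, from three independent determinations.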

hGOAT [2] = target: T1, hGOAT; assay: inhibitor reversibility; conditions: pretreatment at 3 x IC50, 10-fold dilution
Procedure, shortened: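 Undiluted homogenised Sf9 membrane containing hGOAT (~7 μg/μL protein) was preincubated 30 min at RT with 10 μM MAFP and inhibitor or vehicle (DMSO or ethanol). It was then diluted 10-fold into 50 mM HEPES pH 7.0 with 500 μM octanoyl CoA, 1.5 μM GSSFLC-acrylodan, and either vehicle or inhibitor at the same final level as in preincubation. Reactions ran 3 h at RT in the dark, followed by RP-HPLC quantitation of octanoylated peptide.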

mGOAT = target: T2, mGOAT (Mus musculus, UniProt P0C7A3); assay: in vitro mGOAT octanoylation activity assay; conditions: side-by-side assay, mGOAT IC50 higher than hGOAT
T2 sequence (P0C7A3 1-435): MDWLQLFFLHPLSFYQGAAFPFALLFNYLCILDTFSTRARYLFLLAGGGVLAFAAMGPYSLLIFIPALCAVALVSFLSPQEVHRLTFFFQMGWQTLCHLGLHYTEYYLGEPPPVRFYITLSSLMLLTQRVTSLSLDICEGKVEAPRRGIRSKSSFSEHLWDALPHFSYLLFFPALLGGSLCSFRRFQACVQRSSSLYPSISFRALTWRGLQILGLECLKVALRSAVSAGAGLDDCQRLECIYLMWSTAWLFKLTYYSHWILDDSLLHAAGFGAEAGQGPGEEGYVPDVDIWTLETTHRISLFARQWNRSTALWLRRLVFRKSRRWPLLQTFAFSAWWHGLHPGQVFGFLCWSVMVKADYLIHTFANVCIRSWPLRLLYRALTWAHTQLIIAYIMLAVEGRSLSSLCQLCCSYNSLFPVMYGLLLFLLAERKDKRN
Procedure, shortened: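 mGOAT and hGOAT were expressed in Sf9 insect-cell membrane fractions, which were thawed on ice and homogenised through an 18-gauge needle. About 100 μg membrane protein was preincubated 30 min at room temperature with 1 μM MAFP plus inhibitor or vehicle (DMSO or ethanol) in 50 mM HEPES pH 7.0.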

hGOAT [3] = target: T1, hGOAT; assay: inhibitor time dependence with hGOAT; conditions: preincubation 5-60 min, 10 min reaction, 30 μM CDDO-EA
Procedure, shortened: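 hGOAT Sf9 membranes (~100 μg protein) were first preincubated 30 min at RT with 1 μM MAFP in 50 mM HEPES pH 7.0. Inhibitor or vehicle was then added for 5, 10, 30 or 60 min before starting with 500 μM octanoyl CoA and 1.5 μM GSSFLC-acrylodan. The reaction ran only 10 min at RT in the dark, then was stopped and analysed by RP-HPLC. % activity versus vehicle and IC50 were derived per preincubation time; minimum of three measurements.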

| reversibility of hGOAT inhibition (hGOAT [2]) | inhibition of hGOAT activity (hGOAT [1]; at concentrations up to 100 μM) | inhibition of hGOAT activity (hGOAT [1]) | Molecule | further results |
| --- | --- | --- | --- | --- |
| reversible inhibition | – | – | [Dap^3]octanoyl-ghrelin (1-5)-NH2 | – |
| – | fails to inhibit | – | CC1(C)CC[C@]2(C)CC=C3[C@]4(C)CC[C@H]5C(C)(C)[C@@H](O)CC[C@]5(C)[C@H]4CC[C@@]3(C)[C@@H]2C1 [Compound 8, taraxerol] | – |
| – | – | lack of hGOAT inhibition | C[C@]12CC[C@@H]3c4ccc(O)cc4CC[C@H]3[C@@H]1CCC2=O [Compound 15, estrone] | – |

The next lines start with the molecule.

| Molecule | reversibility of hGOAT inhibition (hGOAT [2]) | inhibition of hGOAT activity (hGOAT [1]; at concentrations up to 100 μM) | inhibition of hGOAT activity (hGOAT [1]) | further results |
| --- | --- | --- | --- | --- |
| O=C1C=CCCC1 [Compound 18, cyclohexenone] | – | – | – | inhibition of hGOAT activity (hGOAT [1]; at concentrations up to 1 mM): does not inhibit hGOAT activity |
| CC1(C)CC[C@]2(C(=O)O)CC[C@]3(C)C(=CC[C@@H]4[C@@]5(C)CC[C@H](O)C(C)(C)[C@@H]5CC[C@]43C)[C@@H]2C1 [Compound 7, oleanic acid] | – | negligible inhibition | – | – |
| COC(=O)[C@]12CCC(C)(C)C[C@H]1[C@H]1C(=O)C=C3[C@@]4(C)C=C(C#N)C(=O)C(C)(C)[C@@H]4CC[C@@]3(C)[C@]1(C)CC2 [Compound 2, methyl 2-cyano-3,12-dioxooleana-1,9(11)dien-28-oate] | – | – | exhibits inhibitory activity against hGOAT; also recorded: most potent inhibition of hGOAT | – |
| CCN1C(=O)C=CC1=O [NEM, N-ethylmaleimide] | irreversible hGOAT inhibition | – | efficiently inhibits hGOAT | – |
| CCNC(=O)[C@]12CCC(C)(C)C[C@H]1[C@H]1C(=O)C=C3[C@@]4(C)C=C(C#N)C(=O)C(C)(C)[C@@H]4CC[C@@]3(C)[C@]1(C)CC2 [Compound 3] | reversible hGOAT inhibition | – | most potent inhibition of hGOAT | IC50 against mGOAT relative to hGOAT (mGOAT): ~ 8 fold; time dependence of hGOAT inhibition (hGOAT [3]): time-dependent inhibition |
| CC1(C)CC[C@]2(C(=O)O)CC[C@]3(C)[C@H](C(=O)C=C4[C@@]5(C)C=C(C#N)C(=O)C(C)(C)[C@@H]5CC[C@]43C)[C@@H]2C1 [Compound 5] | – | – | lack of inhibition | – |
| C[C@H]1[C@H](C)CC[C@]2(C(=O)O)CC[C@]3(C)C(=CC[C@@H]4[C@@]5(C)CC[C@H](O)C(C)(C)[C@@H]5CC[C@]43C)[C@H]12 [Compound 6, ursolic acid] | – | negligible inhibition | – | – |
